# Rows were chosen to be rich in hits. Some 4.9% of all compounds tested hit in one or more screens of this group.
# FLuc act counter = FLuc activators, initial screening, artefact control for FLuc-dependent activation tests, biochemical, ATPlite luminescence. Luciferin 4-monooxygenase (Photinus pyralis), P08659. ATPlite luciferase biochemical, 10 min; 0 = ATP-free wells, 1 = DMSO control. activation factor at 10 µM. 200,000 tested, under 10 active. AID 1027, 2008;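 active = luciferase activation factor, scaled between plate controls, of at least 2 with compound at 10 µM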
# Target sequence (P08659 whole entry, looked up): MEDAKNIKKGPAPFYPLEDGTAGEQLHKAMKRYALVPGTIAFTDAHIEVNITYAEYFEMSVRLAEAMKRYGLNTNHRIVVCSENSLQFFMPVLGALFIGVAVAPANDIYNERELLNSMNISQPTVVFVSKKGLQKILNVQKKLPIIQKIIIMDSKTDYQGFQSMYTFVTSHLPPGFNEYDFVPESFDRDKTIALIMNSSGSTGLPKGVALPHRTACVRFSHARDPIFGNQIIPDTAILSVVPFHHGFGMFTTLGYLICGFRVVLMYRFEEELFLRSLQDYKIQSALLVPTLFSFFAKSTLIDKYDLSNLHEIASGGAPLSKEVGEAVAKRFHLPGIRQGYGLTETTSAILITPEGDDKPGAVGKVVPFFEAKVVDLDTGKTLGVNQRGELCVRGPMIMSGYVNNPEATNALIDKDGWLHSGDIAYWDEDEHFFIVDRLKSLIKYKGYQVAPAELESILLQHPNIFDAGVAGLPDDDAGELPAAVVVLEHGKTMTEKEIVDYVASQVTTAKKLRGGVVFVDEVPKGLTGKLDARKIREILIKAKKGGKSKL
#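 System: Luciferase/luciferin detection reagent, cell-free biochemical luciferase assay | Medium: PBS buffer for ATP | Dosing: Test compounds dosed from 2 mM stocks in 100% DMSO | Timing: 10 min at ambient temperature | Signal: Luminescence measurement of luciferase light output | Evaluation: Luciferase activation, seen as luminescence increase over controls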
# STAT3 act = IL-6 driven STAT3 reporter potentiators, primary screen, U3A cells, luciferase, luminescence, MLSCN library | AID 871, 2007 | IL-6 STAT3-luciferase reporter; 100% = signal with IL-6 EC80 alone | 190,000 tested, 0.91% active | activation (% of control), % at 5.6 µM;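 active = activation above the screen-wide mean of compound activation plus 3 SD, cut at about 130% in these data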
#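 Material: STAT3-luciferase reporter U3A cells. Controls: IL-6-treated wells, 100% activation. Read-out: % activation versus median of IL-6-stimulated wells. Probe or stimulus: IL-6 stimulus at 33 ng/mL final. Timing: compound 1 h, then IL-6 6 h at 37 °C. Signal: reporter luminescence signal.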
# STAT1 blocker = STAT1 signaling inhibitors, primary screen, cell-based, HTS, luciferase reporter | NIH 3T3 STAT1-luciferase reporter, IFN-gamma, luminescence | 200,000 tested, 0.35% active | inhibition, % at 5.5 µM;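 active = inhibition above a set limit, the mean inhibition across all tested compounds plus 3 SD, cut at about 34% in these data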
# STAT3 inh-1 = IL-6 driven STAT3 reporter inhibitors, primary screen, U3A cells, luciferase, luminescence, MLSCN library. IL-6 STAT3-luciferase reporter; host cell line lacks STAT1. inhibition, % at 5.5 µM. 190,000 tested, 0.89% active. AID 862, 2007;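 active = inhibition above the mean inhibition across all screened compounds plus 3 SD, cut at about 44% in these data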
# STAT1 act = STAT1 signaling activators, primary screen, cell-based, HTS, luciferase reporter | NIH 3T3 STAT1-luciferase reporter, IFN-gamma, luminescence; 100% = IFN-gamma alone, no compound | activation (% of control), % at 5.5 µM | 200,000 tested, 2.6% active | AID 932, 2007;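 active = activation above the screen-wide mean activation plus 3 SD, cut at about 130% in these data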
# FLuc inh counter = firefly luciferase enzyme inhibitors, primary screen, artefact control for luciferase-based inhibitor screens, biochemical, luminescence, ATPLite | Luciferin 4-monooxygenase (Photinus pyralis), P08659 | 10 min | inhibition, % at 10 µM | 200,000 tested, 1.5% active;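 active = inhibition above about 50% when tested at 10 µM, limit read from the data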
# STAT3 inh-2 = STAT3 reporter inhibitors, retest of hits, confirmation, U3A cells, luciferase, luminescence; shares compounds with STAT3 inh-1; IL-6 STAT3 luciferase reporter; cell line lacks STAT1; inhibition, % at 5.7 µM; 1,200 tested, 45% active;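 active = inhibition above the hit cutoff computed for the primary STAT3 screen, cut at about 44% in these data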
# NFkB inh STAT3ct = NF-kB reporter inhibitors in human cells, confirmation, counter-screen for STAT3 inhibitor project, cell-based, HEK293T, luciferase, TNF-alpha stimulus; TNF-alpha induced; AID 1308, 2008; shares compounds with STAT3 inh-1; inhibition, % at 5.7 µM; 1,200 tested, 36% active;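 active = inhibition above the mean of solvent-only control wells plus 3 SD, cutoff set per campaign, cut at about 13% in these data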
# STAT1 inh STAT3c = STAT1 reporter inhibitors, IFN-gamma induced, confirmation, counter-screen for STAT3 inhibitor project, cell-based, NIH 3T3, luciferase luminescence. 1,200 tested, 27% active. inhibition, % at 5.7 µM. shares compounds with STAT3 inh-1. NIH 3T3 STAT1-luciferase reporter;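 active = inhibition above the mean plus 3 SD of solvent-only control wells, limit set per screening run, cut at about 16% in these data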
# Numbers stand for hits; - = inactive; . = not tested or not shown.
SMILES,FLuc act counter,STAT3 act,STAT1 blocker,STAT3 inh-1,STAT1 act,FLuc inh counter,STAT3 inh-2,NFkB inh STAT3ct,STAT1 inh STAT3c
Cc1cc[n+]2cc(-c3cccc([N+](=O)[O-])c3)c(-c3cccc([N+](=O)[O-])c3)cc2c1,-,-,-,-,-,-,.,.,.
c1ccc2sc(-c3ccc4c(c3)OCO4)nc2c1,-,-,-,70.3,-,89.0,-,-,-
Cc1cc(/C=C2/SC(=S)N(c3cccc(C(F)(F)F)c3)C2=O)c(C)n1-c1cccnc1,.,-,-,78,-,.,84,33,31
NS(=O)(=O)c1ccc(NC(=O)Cc2c(F)cccc2Cl)cc1,-,-,-,-,-,-,.,.,.
Cc1ccc(C(=O)Nc2cccc(C(=O)O)c2)cc1S(=O)(=O)N1CCOCC1,-,-,-,-,-,-,.,.,.
O=C1c2ccccc2C(=O)C1c1ccc2ccccc2n1,-,-,-,49,-,91,-,42,-
C/C(=N\N1C(=O)c2ccccc2NC1c1ccco1)c1ccccc1O (stereo not given),-,-,-,46,-,-,-,-,-
COC(=O)c1ccc(NC(=O)Nc2ccccc2F)cc1,-,-,-,48,-,-,-,-,-
COc1ccc(CCNC(=S)NCc2ccc(Cl)c(Cl)c2)cc1OC,-,-,-,-,-,-,.,.,.
Cc1ccc(C(=O)C(C)Sc2nnc(N)s2)cc1 (stereo not given),-,-,-,-,-,-,.,.,.
O=C(CCc1ccc(S(=O)(=O)N2CCOCC2)cc1)N/N=C/c1ccc(O)c(O)c1O,-,-,-,-,-,-,.,.,.
O=C(O)c1ccc(Nc2ncnc3c2cnn3Cc2ccccc2)cc1,-,-,-,-,-,-,.,.,.
CC(C)c1ccc(/C=C/C(=O)NC2=NCCS2)cc1,-,-,-,68.1,-,67.3,-,-,-
CCOc1ccc(OCc2cccc(C(=O)N3CCCC3)c2)cc1,-,-,41.8,53.0,-,-,-,17.2,-
CC(C)C(=O)Nc1sc2c(c1C#N)CCCCC2,-,-,-,-,-,-,.,.,.
O=C1CSC(=Nc2ccccc2[N+](=O)[O-])N1,-,-,-,-,-,-,.,.,.
COc1cc(C(=O)Nc2cccc(-c3nnc(-c4ccco4)o3)c2)ccc1OC(C)=O,-,-,-,-,-,-,.,.,.
Oc1ccccc1-c1cc(-c2ccc3c(c2)OCCO3)n[nH]1,-,-,-,54.8,-,65.6,-,-,-
Oc1ccc(-c2cn3cc(C(F)(F)F)ccc3n2)cc1,-,-,-,83,-,95,80,39,18
N=C1CCCN1CC(=O)c1ccc(Br)cc1,-,-,-,-,-,-,.,.,.
COc1ccc(/C=N/N=C(\N)c2nonc2N)cc1,-,-,-,51,-,52,-,-,-
CCN(CC)c1ccc(NC(=O)CN2C(=O)CSc3ncccc32)c(C)c1,-,-,-,70,-,-,56,-,-
COc1cccc(-n2c(C)nc3c(cnn3-c3ccc(Cl)cc3)c2=O)c1,-,-,-,54.7,-,-,-,-,16.2
CCOC(=S)N/C(=N\S(=O)(=O)c1ccccc1)c1ccccc1,-,-,-,-,-,-,.,.,.
COc1cc(S(=O)(=O)Nc2cccc(C)c2)ccc1NC(=O)c1cccnc1,-,-,-,-,-,-,.,.,.
SMILES,FLuc act counter,STAT3 act,STAT1 blocker,STAT3 inh-1,STAT1 act,FLuc inh counter,STAT3 inh-2,NFkB inh STAT3ct,STAT1 inh STAT3c
CC(C)C(=O)Nc1ccc(-c2nc3cccnc3o2)cc1,-,-,-,47.9,147.1,66.9,-,-,-
O=[N+]([O-])c1cccc(-n2nnnc2CN2CCCC2)c1,-,-,-,-,-,-,.,.,.
NC(Cc1c[nH]c2ccccc12)C(=O)NCc1ccco1 (stereo not given),-,-,-,-,-,-,.,.,.
O=C(/C=C/Nc1ccccc1F)c1cccs1,-,-,-,61.0,-,94.7,-,16.3,-
Cn1c(CN2CCCCC2)nc2cc(NC(=O)c3ccc(Cl)cc3)ccc21,-,-,-,70,-,-,70,23,-
COc1ccc(C(=O)NCCC2=CCCCC2)cc1,-,-,-,52,138,50,-,-,-
CC(=O)c1ccc(N=Nc2ccc(N(C)C)cc2)cc1,-,-,-,52,-,53,47,22,-
O=C1CC(N2CCN(c3ncccn3)CC2)C(=O)N1CCc1ccccc1 (stereo not given),-,-,-,-,-,-,.,.,.
Cc1ccc(C(=O)NC2CCSC2=O)cc1 (stereo not given),-,-,-,-,-,-,.,.,.
Cc1ccc(Cl)cc1N1CCN(Cc2cc(=O)n3ccsc3n2)CC1,-,-,-,-,-,-,.,.,.
Cc1csc(SCC(=O)c2c(N)n(CC(C)C)c(=O)n(C)c2=O)n1,-,-,-,48.8,-,-,48.8,-,19.8
Cc1ccc(S(=O)(=O)Nc2ccnc3ccccc23)cc1,-,-,-,-,-,-,.,.,.
COc1ccc(C(=O)Nc2cccc(C)c2)cc1,-,-,-,44.0,137.9,77.2,-,-,-
CNc1nnc(-c2ccc(N(C)C)cc2)s1,-,-,-,53,-,92,-,-,-
Cc1ccc(NC2=Nc3ccccc3CS2)cc1,-,-,-,59,-,69,-,-,-
Cc1nn(-c2ccccc2)c(C)c1C(=O)OCC(=O)c1c(N)n(CC(C)C)c(=O)n(C)c1=O,-,-,-,44.4,-,-,66.0,13.7,-
CCOC(=O)c1cccc(NC(=O)CSc2nc3cccnc3n2C)c1,-,-,-,59,-,-,-,-,-
CN=c1scc(-c2ccccc2Br)n1/N=C/c1ccc[nH]1,-,-,-,58,-,54,-,-,-
CCOC(=O)CNC(=O)c1cc(-c2ccccn2)nc2c(C)c(Cl)ccc12,-,-,-,-,-,-,.,.,.
CCOc1ccc(OCc2ccc(C(=O)OCc3ccccn3)o2)cc1,-,-,-,46,-,-,-,-,-
Cc1nn2c(-c3ccncc3)ccnc2c1Cl,-,-,-,-,-,-,.,.,.

# From PubChem BioAssay
